Measured values from ChEMBL document CHEMBL3877298, “Discovery of benzimidazole derivatives as modulators of mitochondrial function: A potential treatment for Alzheimer's disease” (Eur J Med Chem, 2017).

Columns and labels:
[1] = target: Translocator protein (Mus musculus) (UniProt P50637); experiment: (§1) Inhibition of TSPO in mouse HT22 cells assessed as protection against amyloid beta (1 to 42)-induced mitochondrial membrane potential loss by measuring recovery of ATP production at 5 uM preincubated for 10 mins followed by amyloid beta (1 to 42) addition measured after 7 hrs by luciferase reporter gene assay relative to control; assay type: cell-based; design: scale not given: the % may be the effect or the level left; conditions: HT-22
Sequence of Translocator protein (Mus musculus) (P50637 whole entry, looked up): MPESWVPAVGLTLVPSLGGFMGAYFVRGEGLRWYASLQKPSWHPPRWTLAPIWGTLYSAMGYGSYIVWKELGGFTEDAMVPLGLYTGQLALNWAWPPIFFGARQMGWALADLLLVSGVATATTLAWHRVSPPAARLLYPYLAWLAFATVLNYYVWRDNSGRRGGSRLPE
In short: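 HT22 cells at 7000 per well were given compound (5 µM) for 10 min at 37 °C, then Aβ1-42 (5 µM) or DMSO vehicle, and incubated 7 h. Cells were washed, lysed in 1% Triton X-100, and protein-equalised by BCA. ATP was measured by luciferin/luciferase luminescence and normalised to vehicle.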

CYP2C19 = CYP2C19 (Homo sapiens, UniProt P33261); experiment: Inhibition of recombinant human CYP2C19 expressed in baculosomes coexpressing rabbit NADPH-P450 reudctase assessed as residual activity at 10 uM preincubated for 5 mins followed by substrate and NADP+ addition measured after 20 mins by fluorescence assay relative to control; assay type: ADME; conditions: read-out: Activity
Sequence of CYP2C19 (P33261 whole entry): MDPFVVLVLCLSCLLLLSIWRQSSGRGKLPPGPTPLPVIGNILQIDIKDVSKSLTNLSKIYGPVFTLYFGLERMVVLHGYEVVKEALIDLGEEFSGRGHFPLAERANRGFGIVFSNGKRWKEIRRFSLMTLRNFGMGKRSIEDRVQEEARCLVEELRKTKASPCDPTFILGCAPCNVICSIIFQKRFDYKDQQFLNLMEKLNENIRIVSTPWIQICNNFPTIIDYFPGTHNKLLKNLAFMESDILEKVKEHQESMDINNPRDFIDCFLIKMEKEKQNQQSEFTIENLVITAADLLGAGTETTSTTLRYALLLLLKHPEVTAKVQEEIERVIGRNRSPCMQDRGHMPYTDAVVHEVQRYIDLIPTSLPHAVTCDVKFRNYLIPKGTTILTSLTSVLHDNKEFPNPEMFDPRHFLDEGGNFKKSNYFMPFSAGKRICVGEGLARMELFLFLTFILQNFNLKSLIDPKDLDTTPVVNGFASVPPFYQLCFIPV
In short: (§2)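 Vivid CYP450 kit: recombinant human CYP isozyme in Baculosomes with rabbit NADPH-P450 reductase, plus regeneration system (3.3 mM glucose-6-phosphate, 0.3 U/mL G6PDH in 100 mM potassium phosphate, pH 8.0). Mixture preincubated with sample for 5 min at 37 °C. Vivid substrate and 0.1 mM NADP+ were then added, and remaining activity read by fluorescence after 20 min.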

[2] = target: Translocator protein (Mus musculus) (UniProt P50637); experiment: Inhibition of TSPO in mouse HT22 cells assessed as inhibition of amyloid beta (1 to 42)-induced ROS generation at 5 uM after 6 hrs by DCFDA staining based fluorescence assay relative to control; assay type: cell-based; conditions: HT-22
[3] = target: Translocator protein (Mus musculus) (UniProt P50637); experiment: as §1, with “mitochondrial membrane potential” for “ATP production”, “every 1 hr for 3” for “after 7”, “JC1 staining based fluorescence” for “luciferase reporter gene”; assay type: cell-based; design: scale not given: the % may be the effect or the level left; conditions: HT-22
In short: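 HT22 cells at 30,000 per well were loaded with 7.5 µM JC-1 in phenol red-free Opti-MEM for 1 h 15 min at 37 °C, then washed. Cells were treated with compound (5 µM) and Aβ1-42 (5 µM); vehicle wells received DMSO. Green (485/535) and red (560/595) fluorescence were read hourly for 3 h. Recovery was normalised between Aβ-damaged (0%) and normal (100%) ratio.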

CYP3A4 = CYP3A4 (Homo sapiens, UniProt P08684); experiment: Inhibition of recombinant human CYP3A4 expressed in baculosomes coexpressing rabbit NADPH-P450 reudctase assessed as residual activity at 10 uM preincubated for 5 mins followed by substrate and NADP+ addition measured after 20 mins by fluorescence assay relative to control; assay type: ADME; conditions: read-out: Activity; in short: as §2
Sequence of CYP3A4 (P08684 whole entry): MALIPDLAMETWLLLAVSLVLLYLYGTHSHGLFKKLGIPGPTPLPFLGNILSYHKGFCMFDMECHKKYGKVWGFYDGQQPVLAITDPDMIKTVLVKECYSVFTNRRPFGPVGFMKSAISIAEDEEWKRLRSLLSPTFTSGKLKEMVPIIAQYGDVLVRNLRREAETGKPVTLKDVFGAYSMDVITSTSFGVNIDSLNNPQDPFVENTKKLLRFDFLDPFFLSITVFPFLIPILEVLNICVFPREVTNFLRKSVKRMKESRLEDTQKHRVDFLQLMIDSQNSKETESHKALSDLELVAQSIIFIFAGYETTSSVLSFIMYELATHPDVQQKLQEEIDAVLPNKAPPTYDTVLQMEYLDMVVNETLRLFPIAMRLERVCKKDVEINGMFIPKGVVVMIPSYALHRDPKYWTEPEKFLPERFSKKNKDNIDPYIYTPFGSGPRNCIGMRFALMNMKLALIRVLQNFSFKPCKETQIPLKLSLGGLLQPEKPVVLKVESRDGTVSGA

[4] = Cytotoxicity against mouse HT22 cells assessed as cell viability at 5 uM after 24 hrs by MTT assay relative to control; assay type: toxicity, HT-22; conditions: read-out: Activity
In short: (§3)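 MTT was added for 2 h, then solubilising solution (10% Triton X-100 in isopropanol with 0.1 M HCl) for 2 h more. Absorbance read at 560 nm; % inhibition normalised to vehicle, and viability taken from compound-only wells.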

[5] = target: Translocator protein (Mus musculus) (UniProt P50637); experiment: Inhibition of TSPO in mouse HT22 cells assessed as inhibition of amyloid beta (1 to 42)-induced toxicity at 5 uM after 24 hrs by MTT assay relative to control; assay type: cell-based; conditions: HT-22
In short: as §3, with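 “HT22 cells at 5000 per well were treated with compound (5 µM), with or without Aβ1-42 (5 µM), for 24 h at 37 °C. MTT” for “MTT”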

CYP1A2 = target: T1, CYP1A2 (Homo sapiens, UniProt P05177); experiment: Inhibition of recombinant human CYP1A2 expressed in baculosomes coexpressing rabbit NADPH-P450 reudctase assessed as residual activity at 10 uM preincubated for 5 mins followed by substrate and NADP+ addition measured after 20 mins by fluorescence assay relative to control; assay type: ADME; conditions: read-out: Activity; in short: as §2
T1 sequence (P05177 whole entry): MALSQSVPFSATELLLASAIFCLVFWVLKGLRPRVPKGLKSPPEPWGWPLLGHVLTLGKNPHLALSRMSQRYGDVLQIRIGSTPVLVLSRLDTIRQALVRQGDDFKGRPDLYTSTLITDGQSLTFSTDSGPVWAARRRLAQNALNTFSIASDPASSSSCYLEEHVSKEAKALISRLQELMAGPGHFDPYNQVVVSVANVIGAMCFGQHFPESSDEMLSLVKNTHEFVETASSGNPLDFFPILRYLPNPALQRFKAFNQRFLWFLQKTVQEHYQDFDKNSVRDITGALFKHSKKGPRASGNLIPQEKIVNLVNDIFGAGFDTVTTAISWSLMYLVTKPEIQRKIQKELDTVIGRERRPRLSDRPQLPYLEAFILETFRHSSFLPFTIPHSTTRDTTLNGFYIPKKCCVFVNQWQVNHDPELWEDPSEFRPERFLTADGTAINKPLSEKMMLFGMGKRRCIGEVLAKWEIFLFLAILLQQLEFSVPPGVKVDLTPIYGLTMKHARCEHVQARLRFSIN

CYP2C9 = CYP2C9 (Homo sapiens, UniProt P11712); experiment: Inhibition of recombinant human CYP2C9 expressed in baculosomes coexpressing rabbit NADPH-P450 reudctase assessed as residual activity at 10 uM preincubated for 5 mins followed by substrate and NADP+ addition measured after 20 mins by fluorescence assay relative to control; assay type: ADME; conditions: read-out: Activity; in short: as §2
Sequence of CYP2C9 (P11712 whole entry): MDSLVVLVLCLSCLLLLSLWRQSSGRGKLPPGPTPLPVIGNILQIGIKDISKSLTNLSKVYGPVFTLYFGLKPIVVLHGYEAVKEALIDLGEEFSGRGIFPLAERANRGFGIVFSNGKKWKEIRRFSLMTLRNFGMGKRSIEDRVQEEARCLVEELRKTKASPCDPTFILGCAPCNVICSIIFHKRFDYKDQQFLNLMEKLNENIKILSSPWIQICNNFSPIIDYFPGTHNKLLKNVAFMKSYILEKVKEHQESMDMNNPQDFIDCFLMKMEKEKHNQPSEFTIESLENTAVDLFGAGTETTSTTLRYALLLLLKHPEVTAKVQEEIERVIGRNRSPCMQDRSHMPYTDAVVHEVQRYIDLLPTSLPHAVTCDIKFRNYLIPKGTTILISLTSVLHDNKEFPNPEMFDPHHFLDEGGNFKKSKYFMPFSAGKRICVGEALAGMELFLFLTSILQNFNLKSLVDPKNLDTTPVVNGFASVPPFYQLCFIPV

CYP2D6 = CYP2D6 (Homo sapiens, UniProt P10635); experiment: Inhibition of recombinant human CYP2D6 expressed in baculosomes coexpressing rabbit NADPH-P450 reudctase assessed as residual activity at 10 uM preincubated for 5 mins followed by substrate and NADP+ addition measured after 20 mins by fluorescence assay relative to control; assay type: ADME; conditions: read-out: Activity; in short: as §2
Sequence of CYP2D6 (P10635 whole entry): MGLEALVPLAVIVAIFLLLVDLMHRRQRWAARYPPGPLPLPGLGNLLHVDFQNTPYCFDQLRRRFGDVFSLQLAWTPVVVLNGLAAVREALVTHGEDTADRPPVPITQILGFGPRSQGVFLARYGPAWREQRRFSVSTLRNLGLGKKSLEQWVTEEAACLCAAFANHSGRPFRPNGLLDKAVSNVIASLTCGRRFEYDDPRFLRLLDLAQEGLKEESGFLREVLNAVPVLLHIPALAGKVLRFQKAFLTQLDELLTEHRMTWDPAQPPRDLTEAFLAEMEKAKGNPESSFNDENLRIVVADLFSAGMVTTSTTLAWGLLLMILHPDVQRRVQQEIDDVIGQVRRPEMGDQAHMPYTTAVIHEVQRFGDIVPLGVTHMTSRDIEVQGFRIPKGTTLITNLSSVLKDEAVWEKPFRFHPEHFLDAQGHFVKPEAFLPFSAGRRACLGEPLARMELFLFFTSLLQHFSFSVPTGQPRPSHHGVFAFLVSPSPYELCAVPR

Mus musculus = experiment: Cognition enhancing effect in ICR mouse model of acute Alzheimer's disease assessed as reversal of amyloid beta (1 to 42)-induced cognitive deficit by measuring spatial working memory at 30 mg/kg, ip daily for 6 days measured on day 7 by Y maze spontaneous alteration test relative to control; assay type: functional
In short: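 Male ICR mice (6 weeks, 30–33 g) received Aβ1-42 500 pmol ICV in 10% DMSO/PBS. Compound in 20% cyclodextrin was given at 30 mg/kg daily for 6 days (n = 7 per group). One day later, each mouse explored a three-arm Y-maze for 8 min, and the sequence of arm entries was used to calculate % spontaneous alternation.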

Translocator protein = Translocator protein (Homo sapiens, UniProt P30536); experiment: Inhibition of TSPO (unknown origin)
Sequence of Translocator protein (P30536 whole entry): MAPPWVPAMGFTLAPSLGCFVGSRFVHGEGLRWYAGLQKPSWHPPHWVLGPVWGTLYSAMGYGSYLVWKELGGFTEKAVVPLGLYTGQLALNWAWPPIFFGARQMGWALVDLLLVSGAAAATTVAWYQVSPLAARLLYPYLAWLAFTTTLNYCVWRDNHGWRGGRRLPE
In short: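 Membranes from male Sprague-Dawley rat cerebral cortex were homogenised and washed in Tris-HCl (30 mM, pH 7.4), then washed in Tris-citrate (50 mM, pH 7.1). Bound and free ligand were separated by filtration through GF/C filters and counted by scintillation. Percent displacement gave the IC50, and Ki was calculated as IC50/(1+[L]/Kd).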

[6] = target: Voltage-gated inwardly rectifying potassium channel KCNH2 (Homo sapiens, UniProt Q12809); experiment: Inhibition of human ERG expressed in CHOK1 cells by automated patch clamp method; assay type: cell-based, CHO-K1
Sequence of Voltage-gated inwardly rectifying potassium channel KCNH2 (Q12809 whole entry): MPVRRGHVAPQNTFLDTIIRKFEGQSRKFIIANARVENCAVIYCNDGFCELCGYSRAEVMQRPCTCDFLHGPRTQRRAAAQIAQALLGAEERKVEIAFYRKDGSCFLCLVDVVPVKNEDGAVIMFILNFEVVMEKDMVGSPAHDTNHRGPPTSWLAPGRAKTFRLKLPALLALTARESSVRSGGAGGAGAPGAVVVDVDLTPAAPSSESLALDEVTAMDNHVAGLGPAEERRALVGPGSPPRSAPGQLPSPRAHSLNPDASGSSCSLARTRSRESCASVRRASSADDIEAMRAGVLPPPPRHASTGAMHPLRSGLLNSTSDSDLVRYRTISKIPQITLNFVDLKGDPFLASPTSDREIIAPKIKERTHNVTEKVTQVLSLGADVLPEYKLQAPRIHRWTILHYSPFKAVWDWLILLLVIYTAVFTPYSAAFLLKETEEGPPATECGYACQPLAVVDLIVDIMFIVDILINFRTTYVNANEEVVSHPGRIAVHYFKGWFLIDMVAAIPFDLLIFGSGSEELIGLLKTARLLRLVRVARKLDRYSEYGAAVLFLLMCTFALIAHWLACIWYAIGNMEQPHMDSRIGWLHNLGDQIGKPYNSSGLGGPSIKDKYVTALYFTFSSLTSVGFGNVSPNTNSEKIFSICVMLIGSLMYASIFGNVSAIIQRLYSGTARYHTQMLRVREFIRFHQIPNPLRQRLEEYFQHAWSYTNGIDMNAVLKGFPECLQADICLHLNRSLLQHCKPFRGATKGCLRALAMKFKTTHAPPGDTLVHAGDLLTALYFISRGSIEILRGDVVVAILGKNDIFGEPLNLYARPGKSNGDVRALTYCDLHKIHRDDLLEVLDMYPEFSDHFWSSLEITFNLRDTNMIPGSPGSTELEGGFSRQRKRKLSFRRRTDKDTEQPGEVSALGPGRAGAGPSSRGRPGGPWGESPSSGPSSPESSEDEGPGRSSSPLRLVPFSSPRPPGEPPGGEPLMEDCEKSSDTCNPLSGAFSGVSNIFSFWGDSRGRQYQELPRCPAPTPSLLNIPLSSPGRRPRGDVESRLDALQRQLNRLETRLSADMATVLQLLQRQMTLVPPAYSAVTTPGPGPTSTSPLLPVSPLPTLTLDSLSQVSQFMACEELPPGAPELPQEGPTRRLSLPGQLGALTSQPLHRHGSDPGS

Work on `CN(C)CCCNC(=O)c1ccc(Cn2c(Cc3c(Cl)cccc3Cl)nc3ccccc32)cc1` yielded an Activity [1] of 85%, an activity at 20 min, 10 µM (CYP2C19) of 72.9% and an inhibition [2] of 9%. The Activity [3] was 82%, the activity at 20 min, 10 µM (CYP3A4) was 206% and the viability at 24 h, 5 µM [4] was 93 to 111%. The inhibition [5] was 7%, the activity at 20 min, 10 µM (CYP1A2) was 66.1% and the activity at 20 min, 10 µM (CYP2C9) was 53.9%. It also gave an activity at 20 min, 10 µM (CYP2D6) of 120% and an Activity (Mus musculus) of 62%.
With `Cc1ccc(C(C)C)cc1NC(=O)Cn1c(-c2cc(Cl)ccc2Cl)nc2ccc(Cl)cc21` the Activity [1] was 69%, the activity at 20 min, 10 µM (CYP2C19) was 11.9% and the inhibition [2] was 107%. For the same compound, the Activity [3] was 87%, the activity at 20 min, 10 µM (CYP3A4) was 15.4% and the viability at 24 h, 5 µM [4] was 86 to 106%. For the same compound, the inhibition [5] was 0%, the activity at 20 min, 10 µM (CYP1A2) was 56.3% and the activity at 20 min, 10 µM (CYP2C9) was 29.6%. It also gave an activity at 20 min, 10 µM (CYP2D6) of 82.2%.
`CCCCN(CCCC)C(=O)Cc1c(-c2ccc(Cl)cc2)nc2c(Cl)cc(Cl)cn12` gave a Ki (Translocator protein) of 2.68 nM.
`CC(=O)N(Cc1ccccc1OC(C)C)c1ccc(Cl)cc1Oc1ccccc1` showed an IC50 (Translocator protein) of 0.92 nM.
`NC(=O)CN1CCCC1=O` gave an Activity [1] of 127%, an inhibition [2] of 129% and an Activity [3] of 60%. For the same compound, the viability at 24 h, 5 µM [4] was 88 to 132%, the inhibition [5] was 29% and the Activity (Mus musculus) was 32%.
Compound `CCN1CCCC1CNC(=O)c1ccc(Cn2c(Cc3c(Cl)cccc3Cl)nc3ccccc32)cc1` (stereo not drawn) has an Activity [1] of 51%, an activity at 20 min, 10 µM (CYP2C19) of 31.4% and an inhibition [2] of 24%. For the same compound, the Activity [3] was 90%, the activity at 20 min, 10 µM (CYP3A4) was 130% and the viability at 24 h, 5 µM [4] was 62 to 122%. It also gave an inhibition [5] of 6%, an activity at 20 min, 10 µM (CYP1A2) of 63% and an activity at 20 min, 10 µM (CYP2C9) of 50.6%. It also gave an activity at 20 min, 10 µM (CYP2D6) of 82.4% and an IC50 [6] of 1570 nM.
In the case of `O=C(NCCCN1CCCCC1)c1ccc(Cn2c(Cc3c(Cl)cccc3Cl)nc3ccccc32)cc1`, the Activity [1] is reported as 64%, the activity at 20 min, 10 µM (CYP2C19) is reported as 67.3% and the inhibition [2] is reported as 27%. For the same compound, the Activity [3] was 90%, the activity at 20 min, 10 µM (CYP3A4) was 176% and the viability at 24 h, 5 µM [4] was 86 to 118%. The inhibition [5] was 3%, the activity at 20 min, 10 µM (CYP1A2) was 68.4% and the activity at 20 min, 10 µM (CYP2C9) was 61.1%. For the same compound, the activity at 20 min, 10 µM (CYP2D6) was 25.5%.
`CCCCCCN(CCCCCC)C(=O)Cc1c(-c2ccc(F)cc2)[nH]c2ccccc12` gave a Ki (Translocator protein) of 3.25 nM.
`COc1ccc(OC)c(CN(C(C)=O)c2ccc(F)cc2Oc2ccccc2)c1` gave an IC50 (Translocator protein) of 1.6 nM.
In the case of `COc1ccc(OC)c(Cc2nc3ccccc3n2CC(=O)Nc2cc(C(C)(C)C)cc(C(C)(C)C)c2)c1`, the Activity [1] is reported as 46%, the activity at 20 min, 10 µM (CYP2C19) is reported as 43.9% and the inhibition [2] is reported as 10%. It also gave an Activity [3] of 54%, an activity at 20 min, 10 µM (CYP3A4) of 43.3% and a viability at 24 h, 5 µM [4] of 99 to 112%. The inhibition [5] was 36%, the activity at 20 min, 10 µM (CYP1A2) was 92.5% and the activity at 20 min, 10 µM (CYP2C9) was 36.1%. It also gave an activity at 20 min, 10 µM (CYP2D6) of 56.3% and an IC50 [6] of 20 nM.
